Key:
[1] = Velocity compared to a control 50 uM aminopterin run on each test; type: ADME
Method in brief: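 Substrate activity toward partially purified hog liver folylpolyglutamate synthetase. Velocity expressed as percent of a 50 µM aminopterin control included in every run.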

MCF7 [2] = assay: Cell culture cytotoxicity of MCF-7 breast adenocarcinoma cells; type: functional, Homo sapiens
Method in brief: (§1)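 MCF-7 cells kept in folic acid-free RPMI 1640 with 10 nM (6R,S)-5-formyltetrahydrofolic acid as sole folate plus 10% charcoal-dialyzed FBS. MTT dye-reduction assay after continuous drug exposure for 96 h. Value is the concentration giving 50% reduction in growth rate.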

Thymidylate synthase [3] = molecular target: T1, Thymidylate synthase (Homo sapiens, UniProt P04818); assay: Inhibitory activity against thymidylate synthase (TS); conditions: read-out: I50
T1 sequence (P04818 whole entry): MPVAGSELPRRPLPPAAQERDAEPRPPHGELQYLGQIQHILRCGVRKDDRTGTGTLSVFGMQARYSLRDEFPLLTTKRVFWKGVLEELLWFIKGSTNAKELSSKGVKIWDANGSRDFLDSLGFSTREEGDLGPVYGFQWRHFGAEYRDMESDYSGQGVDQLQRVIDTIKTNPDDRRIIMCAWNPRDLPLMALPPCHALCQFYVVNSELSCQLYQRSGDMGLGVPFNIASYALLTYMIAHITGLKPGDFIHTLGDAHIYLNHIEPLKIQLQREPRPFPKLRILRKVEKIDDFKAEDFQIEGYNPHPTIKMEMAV

MCF7 [4] = assay: Cell culture cytotoxicity (CCCT) of MCF-7 breast adenocarcinoma cells; type: functional, Homo sapiens; method in brief: as §1
Thymidylate synthase [5] = molecular target: T1, Thymidylate synthase; assay: Inhibition of purified human thymidylate synthase (TS) isolated from an Escherichia coli harboring a plasmid with thy A gene cloned from SV40 transformed human fibroblast cells; type: cell-free
Method in brief: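 Purified recombinant human TS, expressed in E. coli from a thyA gene cloned from SV40-transformed human fibroblasts. Inhibition was measured by a modified tritium-release assay. Ki was estimated by treating compounds as tight-binding noncompetitive inhibitors.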

SW480 [6] = assay: Cell culture cytotoxicity of SW480 colon adenocarcinoma cells.; type: functional, Homo sapiens
Method in brief: (§2)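 SW480 or MOLT-4 cells grown in folic acid-free RPMI 1640 supplemented with 10 nM (6R,S)-5-formyltetrahydrofolic acid and 10% charcoal-dialyzed FBS. Continuous 72 h drug exposure, growth read by MTT tetrazolium dye reduction. Reported as the concentration halving growth rate.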

MOLT-4 [7] = assay: Inhibition constant against the transport of [3H]- methotrexate (MTX) by MOLT-4 T-cell; type: functional, Homo sapiens
Method in brief: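 Uptake of [3H]methotrexate, a substrate of the reduced folate carrier, into MOLT-4 T-cell leukemia cells measured with and without compound. Inhibition constant derived against this transport.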

SW480 [8] = assay: Cell culture cytotoxicity of SW480 colon adenocarcinoma cells; type: functional, Homo sapiens; method in brief: as §2
MOLT-4 [9] = molecular target: MOLT-4
MOLT-4 [10] = assay: Cell culture cytotoxicity of MOLT-4 T-cell leukemia cells; type: functional, Homo sapiens; method in brief: as §2
Sus scrofa = organism: Sus scrofa; conditions: Liver
Thymidylate synthase [11] = molecular target: T1, Thymidylate synthase; assay: Inhibition of purified human thymidylate synthase isolated from an Escherichia coli harboring thy A gene cloned from SV40 transformed human fibroblast cells; type: cell-free
[12] = Ratio of relative velocity to that of the Michaelis constant

| Compound | Vm rel [1] | CCCT (MCF7 [2]) | CCCT (SW480 [8]) | other results |
| --- | --- | --- | --- | --- |
| Nc1nc(O)c2c(n1)CCc1cc(S(=O)(=O)Nc3ccc(C(=O)N[C@@H](CCC(=O)O)C(=O)O)cc3)ccc1-2 | 102% | 25 µM |  |  |
| Nc1nc(O)c2c(n1)CCc1ccccc1-2 |  | >100 µM |  |  |
| Cc1nc(O)c2c(ccc3ccccc32)n1 |  | >100 µM |  |  |
| Nc1nc(O)c2c(ccc3ccc(Br)cc32)n1 |  |  |  | CCCT (MCF7 [4]): 10 µM; Ki (Thymidylate synthase [5]): 20 nM |
| Nc1nc(O)c2c(ccc3cc(S(=O)(=O)Nc4ccc(C(=O)N[C@@H](CCC(=O)O)C(=O)O)cc4)c(Br)cc32)n1 |  | >50 µM |  | CCCT (SW480 [6]): >50 µM; Inhibition (MOLT-4 [7]): 45%; Ki (Thymidylate synthase [5]): 16400 nM |
| Cc1nc(O)c2c(n1)CCc1ccc(S(=O)(=O)N(C)c3ccc(C(=O)N[C@@H](CCC(=O)O)C(=O)O)cc3)cc1-2 |  | >50 µM | >50 µM |  |
| Cc1nc(O)c2c(ccc3ccc(S(=O)(=O)Nc4ccc(C(=O)N[C@@H](CCC(=O)O)C(=O)O)cc4)cc32)n1 |  | 0.07 µM | 2.4 µM | Ki (MOLT-4 [9]): 4900 nM; CCCT (MOLT-4 [10]): 0.12 µM; Km (Sus scrofa): 3.11 µM |
| Cc1nc(O)c2c(ccc3c(S(=O)(=O)Nc4ccc(C(=O)N[C@@H](CCC(=O)O)C(=O)O)cc4)cccc32)n1 |  | 50 µM | >100 µM | Vel rem [1]: 55.2% |
| Cc1nc2ccc3ccc(S(=O)(=O)Nc4ccc(C(=O)N[C@@H](CCC(=O)O)C(=O)O)cc4)cc3c2c(=O)[nH]1 | 185% |  |  | Ki (Thymidylate synthase [11]): 5.5 nM; V/K [12]: 59.6 |
| Nc1nc(O)c2c(n1)CCc1ccc(S(=O)(=O)Nc3ccc(C(=O)N[C@@H](CCC(=O)O)C(=O)O)cc3)cc1-2 | 115% | 0.65 µM | 7.9 µM | CCCT (MOLT-4 [10]): 2.4 µM |
| Cc1nc(O)c2c(n1)CCc1ccc(S(=O)(=O)Nc3ccc(C(=O)N[C@@H](CCC(=O)O)C(=O)O)cc3)cc1-2 | 109% | 0.65 µM | 4.1 µM | CCCT (MOLT-4 [10]): 0.2 µM |
| C#CCN(c1ccc(C(=O)N[C@@H](CCC(=O)O)C(=O)O)cc1)S(=O)(=O)c1ccc2c(c1)CCc1nc(N)nc(O)c1-2 |  | >50 µM | >50 µM | CCCT (MOLT-4 [10]): >50 µM |
| Nc1nc(O)c2c(n1)CCc1cc(Br)c(S(=O)(=O)Nc3ccc(C(=O)N[C@@H](CCC(=O)O)C(=O)O)cc3)cc1-2 | 28.9% | >100 µM | >100 µM |  |
| Nc1nc(O)c2c(ccc3ccc(NS(=O)(=O)c4ccc(C(=O)N[C@@H](CCC(=O)O)C(=O)O)cc4)cc32)n1 |  |  |  | CCCT (SW480 [6]): >100 µM; Inhibition (MOLT-4 [7]): 42%; Ki (Thymidylate synthase [5]): 100 nM |
| Cc1nc(O)c2c(n1)CCc1ccccc1-2 |  | >100 µM |  |  |
